Measured values from ChEMBL document CHEMBL4251745, “The Notch Inhibitors Isolated from Nerium indicum” (J Nat Prod, 2018).
Calls of active or inactive are those of the source. The calls are words filed in the database; no cut-off is given here.

Experiments:
[1] = biological target: Neurogenic locus notch homolog protein 1 (Mus musculus, UniProt Q01705); experiment: Inhibition of recombinant mouse N-terminal FLAG-tagged Notch1 (1704 to 2531 residues) expressed in human LS174T cells assessed as reduction in doxycycline-induced NICD expression after 12 hrs by Bright-Glo luciferase reporter gene assay; format: cell-based
Neurogenic locus notch homolog protein 1, sequence (Q01705 whole entry, the tested form may be a part): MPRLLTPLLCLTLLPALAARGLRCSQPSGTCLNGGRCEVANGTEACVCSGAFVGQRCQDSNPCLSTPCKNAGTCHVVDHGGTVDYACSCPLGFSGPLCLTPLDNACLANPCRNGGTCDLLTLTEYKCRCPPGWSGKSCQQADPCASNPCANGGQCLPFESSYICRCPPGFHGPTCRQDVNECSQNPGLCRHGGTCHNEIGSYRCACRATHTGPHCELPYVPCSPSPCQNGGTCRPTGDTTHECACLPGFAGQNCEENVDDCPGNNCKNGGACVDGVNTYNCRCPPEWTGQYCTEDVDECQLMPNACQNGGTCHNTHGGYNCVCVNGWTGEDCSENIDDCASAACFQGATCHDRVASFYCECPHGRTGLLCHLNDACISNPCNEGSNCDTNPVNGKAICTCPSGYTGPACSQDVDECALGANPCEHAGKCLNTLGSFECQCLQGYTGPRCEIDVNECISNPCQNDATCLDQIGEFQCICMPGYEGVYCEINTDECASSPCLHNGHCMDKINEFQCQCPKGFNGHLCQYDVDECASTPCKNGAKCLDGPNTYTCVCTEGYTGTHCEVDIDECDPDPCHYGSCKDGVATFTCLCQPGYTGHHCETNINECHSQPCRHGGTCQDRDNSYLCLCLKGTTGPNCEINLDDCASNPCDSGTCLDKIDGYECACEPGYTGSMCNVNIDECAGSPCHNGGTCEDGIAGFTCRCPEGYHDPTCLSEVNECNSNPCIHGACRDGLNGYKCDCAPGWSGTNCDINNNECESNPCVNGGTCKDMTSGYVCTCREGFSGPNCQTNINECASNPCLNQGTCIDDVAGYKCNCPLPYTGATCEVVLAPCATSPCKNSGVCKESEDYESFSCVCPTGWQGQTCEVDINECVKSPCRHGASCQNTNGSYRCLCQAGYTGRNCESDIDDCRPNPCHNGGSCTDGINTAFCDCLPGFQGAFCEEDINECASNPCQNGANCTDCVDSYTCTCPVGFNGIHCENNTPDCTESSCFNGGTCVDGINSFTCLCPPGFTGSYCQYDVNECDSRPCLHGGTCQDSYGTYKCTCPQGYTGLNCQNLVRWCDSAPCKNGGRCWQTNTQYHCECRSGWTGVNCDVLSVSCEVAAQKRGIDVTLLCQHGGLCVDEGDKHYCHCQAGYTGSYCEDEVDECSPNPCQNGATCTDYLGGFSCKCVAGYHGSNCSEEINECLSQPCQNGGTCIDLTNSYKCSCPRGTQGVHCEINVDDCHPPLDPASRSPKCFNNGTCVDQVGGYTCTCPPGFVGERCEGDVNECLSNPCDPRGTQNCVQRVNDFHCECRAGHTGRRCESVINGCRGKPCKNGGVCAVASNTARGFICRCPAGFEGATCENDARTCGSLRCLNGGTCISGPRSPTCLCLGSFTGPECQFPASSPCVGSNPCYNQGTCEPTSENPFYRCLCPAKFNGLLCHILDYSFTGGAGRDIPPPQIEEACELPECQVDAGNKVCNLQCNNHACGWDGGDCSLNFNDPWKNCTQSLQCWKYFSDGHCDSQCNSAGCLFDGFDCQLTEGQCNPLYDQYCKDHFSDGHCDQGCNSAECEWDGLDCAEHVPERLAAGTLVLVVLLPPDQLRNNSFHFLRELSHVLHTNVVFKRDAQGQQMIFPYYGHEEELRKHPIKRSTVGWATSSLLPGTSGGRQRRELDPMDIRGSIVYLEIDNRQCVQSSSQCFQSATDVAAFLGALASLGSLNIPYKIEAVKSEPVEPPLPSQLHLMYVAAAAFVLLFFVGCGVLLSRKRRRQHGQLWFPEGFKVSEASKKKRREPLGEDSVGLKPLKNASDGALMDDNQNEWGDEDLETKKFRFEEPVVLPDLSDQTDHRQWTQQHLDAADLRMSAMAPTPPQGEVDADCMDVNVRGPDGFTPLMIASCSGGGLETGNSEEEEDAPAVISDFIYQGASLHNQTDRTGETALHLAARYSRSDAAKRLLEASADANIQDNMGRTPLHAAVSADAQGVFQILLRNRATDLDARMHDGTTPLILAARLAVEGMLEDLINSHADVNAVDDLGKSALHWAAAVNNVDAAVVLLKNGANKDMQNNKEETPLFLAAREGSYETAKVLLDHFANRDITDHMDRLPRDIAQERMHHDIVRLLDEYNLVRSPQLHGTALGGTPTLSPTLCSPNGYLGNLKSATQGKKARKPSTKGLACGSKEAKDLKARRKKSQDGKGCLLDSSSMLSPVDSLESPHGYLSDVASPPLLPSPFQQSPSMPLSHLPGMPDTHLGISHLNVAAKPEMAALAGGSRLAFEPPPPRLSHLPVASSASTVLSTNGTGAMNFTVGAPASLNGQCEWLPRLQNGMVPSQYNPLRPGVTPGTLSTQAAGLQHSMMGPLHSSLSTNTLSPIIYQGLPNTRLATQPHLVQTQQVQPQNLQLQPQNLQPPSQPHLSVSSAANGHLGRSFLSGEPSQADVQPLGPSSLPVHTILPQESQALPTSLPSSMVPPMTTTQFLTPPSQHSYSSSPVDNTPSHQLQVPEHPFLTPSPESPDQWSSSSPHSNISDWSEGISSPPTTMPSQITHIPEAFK
In short: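 LS174T cells stably carrying a luciferase reporter under 12× RBP-J sites (β-globin promoter), 2 × 10^4 per well. After 12 h, doxycycline 50 ng/mL for 12 h induced Notch1(1704–2531). Then dox-free medium with compound, 0.1% DMSO, 12 h at 37 °C. Read by Bright-Glo luminescence, n = 3, with parallel FMCA viability.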

HPBALL [2] = experiment: Effect on Notch1 mRNA expression in human HPBALL cells at 0.1 to 0.5 uM measured after 12 hrs; format: functional, cell-based
[3] = biological target: Neurogenic locus notch homolog protein 1 (Homo sapiens) (UniProt P46531); experiment: Inhibition of Notch1 in human HPBALL cells assessed as reduction in NICD expression at 0.5 uM after 12 hrs in presence of proteasome inhibitor MG132 by Western blot analysis; format: cell-based
Neurogenic locus notch homolog protein 1 (Homo sapiens), sequence (P46531 whole entry): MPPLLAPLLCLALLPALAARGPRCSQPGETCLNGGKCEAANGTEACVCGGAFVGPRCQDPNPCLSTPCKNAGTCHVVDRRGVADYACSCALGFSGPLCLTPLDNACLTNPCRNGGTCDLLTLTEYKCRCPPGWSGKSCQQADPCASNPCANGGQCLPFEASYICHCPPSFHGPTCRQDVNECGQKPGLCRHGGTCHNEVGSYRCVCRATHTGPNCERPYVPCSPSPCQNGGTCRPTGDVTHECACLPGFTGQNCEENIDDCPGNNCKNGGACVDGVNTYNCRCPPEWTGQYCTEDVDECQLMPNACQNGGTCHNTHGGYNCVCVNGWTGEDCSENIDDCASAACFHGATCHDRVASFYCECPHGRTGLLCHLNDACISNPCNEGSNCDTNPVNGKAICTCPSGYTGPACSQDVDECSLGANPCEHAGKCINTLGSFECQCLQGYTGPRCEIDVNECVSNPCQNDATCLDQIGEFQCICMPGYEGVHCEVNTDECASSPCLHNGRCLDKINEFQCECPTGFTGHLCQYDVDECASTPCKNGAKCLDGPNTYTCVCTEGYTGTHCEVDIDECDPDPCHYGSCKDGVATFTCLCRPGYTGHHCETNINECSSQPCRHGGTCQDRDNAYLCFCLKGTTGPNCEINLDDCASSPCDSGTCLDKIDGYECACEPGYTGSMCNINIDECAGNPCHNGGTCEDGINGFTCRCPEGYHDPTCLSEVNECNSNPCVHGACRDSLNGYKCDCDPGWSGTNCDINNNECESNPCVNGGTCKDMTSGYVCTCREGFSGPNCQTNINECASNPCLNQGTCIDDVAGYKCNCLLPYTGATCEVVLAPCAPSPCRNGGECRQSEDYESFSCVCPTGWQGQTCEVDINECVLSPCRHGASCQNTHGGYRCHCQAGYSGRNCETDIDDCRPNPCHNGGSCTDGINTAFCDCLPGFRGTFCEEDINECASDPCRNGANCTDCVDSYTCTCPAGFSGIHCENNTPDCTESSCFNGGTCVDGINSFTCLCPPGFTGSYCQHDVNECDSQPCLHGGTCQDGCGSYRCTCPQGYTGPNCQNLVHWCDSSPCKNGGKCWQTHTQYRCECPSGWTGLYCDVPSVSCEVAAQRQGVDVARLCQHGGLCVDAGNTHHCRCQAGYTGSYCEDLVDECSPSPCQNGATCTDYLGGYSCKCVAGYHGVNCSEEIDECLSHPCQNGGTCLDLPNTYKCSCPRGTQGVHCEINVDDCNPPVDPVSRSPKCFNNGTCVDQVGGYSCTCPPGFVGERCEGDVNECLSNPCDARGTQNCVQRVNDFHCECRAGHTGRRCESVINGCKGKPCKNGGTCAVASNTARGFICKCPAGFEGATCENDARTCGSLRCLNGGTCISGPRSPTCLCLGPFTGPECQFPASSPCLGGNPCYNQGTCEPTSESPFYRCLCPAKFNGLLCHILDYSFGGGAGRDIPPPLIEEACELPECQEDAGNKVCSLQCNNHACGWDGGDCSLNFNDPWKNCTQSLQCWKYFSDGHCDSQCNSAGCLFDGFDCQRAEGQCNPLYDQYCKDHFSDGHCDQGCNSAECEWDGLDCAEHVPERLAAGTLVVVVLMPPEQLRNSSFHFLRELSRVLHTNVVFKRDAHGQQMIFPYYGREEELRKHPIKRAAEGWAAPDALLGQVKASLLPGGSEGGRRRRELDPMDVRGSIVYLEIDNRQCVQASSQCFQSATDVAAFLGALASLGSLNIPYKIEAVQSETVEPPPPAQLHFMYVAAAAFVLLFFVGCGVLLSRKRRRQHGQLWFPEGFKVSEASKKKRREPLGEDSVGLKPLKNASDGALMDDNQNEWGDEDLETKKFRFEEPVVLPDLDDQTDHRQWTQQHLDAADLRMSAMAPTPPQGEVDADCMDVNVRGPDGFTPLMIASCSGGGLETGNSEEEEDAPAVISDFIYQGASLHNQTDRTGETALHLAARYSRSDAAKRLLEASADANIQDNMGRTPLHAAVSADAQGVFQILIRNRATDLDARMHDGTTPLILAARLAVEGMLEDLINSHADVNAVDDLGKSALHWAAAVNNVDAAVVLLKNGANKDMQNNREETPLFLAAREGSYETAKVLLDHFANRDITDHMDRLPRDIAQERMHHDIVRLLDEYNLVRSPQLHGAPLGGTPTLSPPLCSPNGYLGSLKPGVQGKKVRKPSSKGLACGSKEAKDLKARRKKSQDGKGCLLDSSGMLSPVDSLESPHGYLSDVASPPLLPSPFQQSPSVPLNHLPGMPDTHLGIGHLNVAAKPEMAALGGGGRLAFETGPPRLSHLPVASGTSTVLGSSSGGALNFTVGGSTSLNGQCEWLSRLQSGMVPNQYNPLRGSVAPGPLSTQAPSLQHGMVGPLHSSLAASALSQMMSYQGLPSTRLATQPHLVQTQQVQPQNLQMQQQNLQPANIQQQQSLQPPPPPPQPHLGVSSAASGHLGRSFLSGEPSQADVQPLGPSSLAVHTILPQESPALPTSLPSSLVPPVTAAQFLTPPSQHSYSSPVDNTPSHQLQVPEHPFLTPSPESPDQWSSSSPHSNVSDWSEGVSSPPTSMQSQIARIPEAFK
In short: (§1)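 HPB-ALL cells at 1 × 10^6 per 6 cm dish, treated 12 h at 37 °C with compound plus proteasome inhibitor MG132 (18.5 μM). Lysates blotted on PVDF, probed for cleaved Notch1 (Val1744)/NICD with β-actin loading control, ECL detection.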

HPBALL [4] = experiment: Down regulation of Notch1 expression in human HPBALL cells at 0.5 uM after 12 hrs by Western blot analysis; format: functional, cell-based
[5] = biological target: Neurogenic locus notch homolog protein 1 (Homo sapiens) (UniProt P46531); experiment: Inhibition of Notch1 in human HPBALL cells assessed as reduction in HES1 expression after 72 hrs by Western blot analysis; format: cell-based
In short: (§2)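 HPB-ALL cells at 5 × 10^5 per 6 cm dish in RPMI-1640/10% FBS containing a range of compound concentrations, 72 h at 37 °C. Lysates run on SDS-PAGE and PVDF; probed with anti-HES1 or anti-cleaved Notch1 (Val1744) for NICD, β-actin control, ECL read-out.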

[6] = biological target: Neurogenic locus notch homolog protein 1 (Homo sapiens) (UniProt P46531); experiment: Inhibition of Notch1 in human HPBALL cells assessed as reduction in NICD expression at 0.5 uM after 12 hrs by Western blot analysis; format: cell-based
[7] = biological target: Neurogenic locus notch homolog protein 1 (Homo sapiens) (UniProt P46531); experiment: Inhibition of Notch1 in human HPBALL cells assessed as reduction in NICD expression after 72 hrs by Western blot analysis; format: cell-based; in short: as §2
HEK293 = experiment: Cytotoxicity against HEK293 cells after 72 hrs by fluorescence assay; format: cell-based; details: Homo sapiens, HEK293, 72 h
In short: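 HEK293 cells at 1 × 10^4 per well in DMEM with 10% FBS and penicillin/streptomycin. Pre-incubated 24 h at 37 °C, then medium replaced with fresh medium holding a range of compound concentrations. Exposed 72 h; medium removed and proliferation read by fluorometric microculture cytotoxicity assay (FMCA).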

HPBALL [8] = experiment: Cytotoxicity against human HPBALL cells after 72 hrs by alamar blue dye based fluorescence assay; format: functional, cell-based
In short: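 HPB-ALL T-ALL cells at 1 × 10^4 per well in RPMI-1640 with 10% FBS and penicillin/streptomycin. Compound added at seeding over a concentration range; 72 h at 37 °C. AlamarBlue then added for 4 h and fluorescence read to give viability.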

HPBALL [9] = experiment: Down regulation of Notch1 expression in human HPBALL cells at 0.5 uM after 12 hrs in presence of proteasome inhibitor MG132 by Western blot analysis; format: functional, cell-based; in short: as §1
[10] = biological target: Neurogenic locus notch homolog protein 1 (Mus musculus) (UniProt Q01705); experiment: Inhibition of doxycycline-induced recombinant mouse N-terminal FLAG-tagged Notch1 (1704 to 2531 residues) activation expressed in human LS174T cells assessed as reduction in Hes1 level at 0.05 to 0.3 uM after 12 hrs by Western blot analysis; format: cell-based
Neurogenic locus notch homolog protein 1 (Mus musculus), sequence (Q01705 whole entry, the tested form may be a part): as the sequence (Q01705 whole entry, the tested form may be a part) above
In short: (§3)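 LS174T Notch assay cells at 1 × 10^6 per 6 cm dish, 12 h at 37 °C, then doxycycline 50 ng/mL for 12 h to induce FLAG-Notch1(1704–2531). Switched to fresh medium with compound for 12 h. Lysates probed by western blot with anti-FLAG, anti-cleaved Notch1 (Val1744), anti-HES1 or anti-HES5, β-actin control.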

[11] = biological target: Neurogenic locus notch homolog protein 1 (Mus musculus) (UniProt Q01705); experiment: Inhibition of doxycycline-induced recombinant mouse N-terminal FLAG-tagged Notch1 (1704 to 2531 residues) activation expressed in human LS174T cells assessed as reduction in Hes5 level at 0.05 to 0.3 uM after 12 hrs by Western blot analysis; format: cell-based; in short: as §3
LS174T = experiment: Inhibition of doxycycline-induced Notch1 (1704 to 2531 residues) expression in human LS174T cells after 12 hrs by Western blot analysis; format: functional, cell-based; in short: as §3
[12] = biological target: Neurogenic locus notch homolog protein 1 (Mus musculus) (UniProt Q01705); experiment: Inhibition of doxycycline-induced recombinant mouse N-terminal FLAG-tagged Notch1 (1704 to 2531 residues) activation expressed in human LS174T cells assessed as reduction in NCID expression after 12 hrs by Western blot analysis; format: cell-based; in short: as §3
[13] = biological target: Neurogenic locus notch homolog protein 1 (Mus musculus) (UniProt Q01705); experiment: Inhibition of doxycycline-induced recombinant mouse N-terminal FLAG-tagged Notch1 (1704 to 2531 residues) activation expressed in human LS174T cells assessed as reduction in NCID expression at 0.5 uM after 12 hrs in presence of proteasome inhibitor MG132 by Western blot analysis; format: cell-based

## CO[C@@H]1C[C@H](O[C@H]2CC[C@@]3(C)[C@H](CC[C@@H]4[C@@H]3CC[C@]3(C)[C@@H](C5=CC(=O)OC5)CC[C@]43O)C2)O[C@H](C)[C@@H]1O
[1]; read-out: IC50
  IC50: 4.2 µM

## C[C@]12CC[C@H](O)C[C@H]1CC[C@@H]1[C@@H]2CC[C@]2(C)[C@@H](C3=CC(=O)OC3)CC[C@]12O [DIGITOXIGENIN]
[1]; ls174t
  IC50: Not Active

## CO[C@H]1C[C@H](O[C@H]2CC[C@@]3(C)[C@H](CC[C@@H]4[C@@H]3CC[C@]3(C)[C@@H](C5=CC(=O)OC5)[C@@H](O)C[C@]43O)C2)O[C@@H](C)[C@@H]1O
[1]; read-out: IC50
  IC50: 2.5 µM

## CO[C@@H]1C[C@H](O[C@H]2CC[C@@]3(C)[C@H](CC[C@@H]4[C@@H]3CC[C@]3(C)[C@@H](C5=CC(=O)OC5)[C@@H](OC(C)=O)C[C@]43O)C2)O[C@H](C)[C@@H]1O
[1]; read-out: IC50
  IC50: 2.7 µM

## CO[C@H]1C[C@H](O[C@H]2CC[C@@]3(C)[C@H](CC[C@@H]4[C@@H]3CC[C@]3(C)[C@@H](C5=CC(=O)OC5)CC[C@]43O)C2)O[C@@H](O)[C@@H]1O
[1]; read-out: IC50
  IC50: 2.7 µM

## CO[C@@H]1C[C@H](O[C@H]2CC[C@@]3(C)[C@H](CC[C@@H]4[C@@H]3CC[C@]3(C)C(C5=CC(=O)OC5)=CC[C@]43O)C2)O[C@H](C)[C@@H]1O
[1]; ls174t
  IC50: Not Active

## CO[C@H]1C[C@H](O[C@H]2CC[C@@]3(C)[C@H](CC[C@@H]4[C@@H]3CC[C@]3(C)[C@@H](C5=CC(=O)OC5)[C@@H](OC(C)=O)C[C@]43O)C2)O[C@@H](C)[C@@H]1O [OLEANDRIN]
[1]; read-out: IC50
  IC50: 0.12 µM
HPBALL [2]
  Activity: inactive
[3]
  inhibition: inactive
HPBALL [4]
  Activity: Active
[5]
  inhibition: Dose-dependent effect
[6]
  inhibition: Active
[7]
  inhibition: Dose-dependent effect
HEK293
  IC50: 0.028 µM
HPBALL [8]
  IC50: 0.014 µM
HPBALL [9]
  Activity: Active
[10]
  inhibition: Active
[11]
  inhibition: Active
LS174T
  inhibition: Dose-dependent effect
[12]
  inhibition: Dose-dependent effect
[13]
  inhibition: inactive

## CO[C@@H]1C[C@H](O[C@H]2CC[C@@]3(C)[C@H](CC[C@]4(O)[C@@H]3CC[C@]3(C)[C@@H](C5=CC(=O)OC5)CC[C@@]34O)C2)O[C@H](C)[C@@H]1O
[1]; ls174t
  IC50: Not Active
